# Source: paper PMC6519384 (Andrology, 2018)
# What was measured:
# [1] = TU added to serum with increasing NaF, T measured; format: in vitro ADME, human; settings: 500 ng/mL TU added to two serum samples or an aqueous solution
# [2] = Single oral dose of 316 mg TU in hypogonadal men; format: in vivo, human; settings: TU concentrations below 15 ng/mL; oral 316 mg TU
# Procedure, shortened: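 Eight hypogonadal men received one 316 mg oral TU dose in a self‑emulsifying system just before a meal. Blood was drawn at −30 and 0 min, then hourly for 12 h, into plain and NaF‑EDTA tubes. T was measured by LC‑MS/MS after ethyl acetate:hexane (3:2) extraction. The % difference in T between tube types was plotted against the matching average TU, with regression.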
# blood esterases = assay: Ex vivo addition of TU to blood in different blood collection tubes; format: in vitro ADME, human
# Procedure, shortened: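 Venous blood from hypogonadal or healthy men is aliquoted (2 mL) into duplicate plain or inhibitor-containing tubes. TU in methanol (≤1% methanol) is added to 30–1000 ng/mL final, then held 30/60 min at 4 °C or RT before centrifugation. T is extracted with ethyl acetate:hexane (3:2) and measured by LC‑MS/MS (m/z 289.2/109.0, D2‑T internal standard). Results are % difference vs the average plain tube with no ester added.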
# [3] = TU 300 ng/mL, K2EDTA (1.8 mg/mL) tube, 30 min 4 °C, Experiment 2
# [4] = TU 300 ng/mL, K2EDTA (1.8 mg/mL) tube, 60 min 4 °C, Experiment 2
# [5] = TU 300 ng/mL, K2EDTA (1.8 mg/mL) tube, 60 min RT, Experiment 2
# [6] = TU 300 ng/mL, NaF (1.5 mg/mL) + Na2EDTA (3 mg/mL) tube, 60 min RT, Experiment 2
# [7] = TU 300 ng/mL, NaF (5 mg/mL) + K2Oxalate (4 mg/mL) tube, 60 min RT, Experiment 2
# [8] = TU 300 ng/mL, NaF (15 mg/mL) tube, 30 min 4 °C, Experiment 1
# [9] = TU 300 ng/mL, NaF (15 mg/mL) tube, 30 min RT, Experiment 1
# [10] = TU 300 ng/mL, P800 tube, 30 min 4 °C, Experiment 2
# [11] = TU 300 ng/mL, P800 tube, 60 min 4 °C, Experiment 2
# [12] = TU 300 ng/mL, P800 tube, 60 min RT, Experiment 2
# [13] = TU 300 ng/mL, Plain tube, 30 min 4 °C, Experiment 1
# [14] = TU 300 ng/mL, Plain tube, 30 min RT, Experiment 1
# [15] = TU 300 ng/mL, P‐800 tube, 30 min 4 °C, Experiment 1
# [16] = TU 300 ng/mL, P‐800 tube, 30 min RT, Experiment 1
# [17] = TU 600 ng/mL, K2EDTA (1.8 mg/mL) tube, 30 min 4 °C, Experiment 2
# [18] = TU 600 ng/mL, K2EDTA (1.8 mg/mL) tube, 60 min 4 °C, Experiment 2
# [19] = TU 600 ng/mL, K2EDTA (1.8 mg/mL) tube, 60 min RT, Experiment 2
# [20] = TU 600 ng/mL, NaF (1.5 mg/mL) + Na2EDTA (3 mg/mL) tube, 60 min RT, Experiment 2
# [21] = TU 600 ng/mL, NaF (5 mg/mL) + K2Oxalate (4 mg/mL) tube, 60 min RT, Experiment 2
# [22] = TU 600 ng/mL, NaF (15 mg/mL) tube, 30 min 4 °C, Experiment 1
# [23] = TU 600 ng/mL, NaF (15 mg/mL) tube, 30 min RT, Experiment 1
# [24] = TU 600 ng/mL, P800 tube, 30 min 4 °C, Experiment 2
# [25] = TU 600 ng/mL, P800 tube, 60 min 4 °C, Experiment 2
# [26] = TU 600 ng/mL, P800 tube, 60 min RT, Experiment 2
# [27] = TU 600 ng/mL, Plain tube, 30 min 4 °C, Experiment 1
# [28] = TU 600 ng/mL, Plain tube, 30 min 4 °C, Experiment 2
# [29] = TU 600 ng/mL, Plain tube, 30 min RT, Experiment 1
# [30] = TU 600 ng/mL, Plain tube, 60 min 4 °C, Experiment 2
# [31] = TU 600 ng/mL, Plain tube, 60 min RT, Experiment 2
# [32] = TU 600 ng/mL, P‐800 tube, 30 min 4 °C, Experiment 1
# [33] = TU 600 ng/mL, P‐800 tube, 30 min RT, Experiment 1
structure (smiles),measurement,setting,value
"CCCCCCCCCCC(=O)O[C@H]1CC[C@H]2[C@@H]3CCC4=CC(=O)CC[C@]4(C)[C@H]3CC[C@]12C [TU, testosterone undecanoate]",Measured T levels after incubation with different amounts of NaF,[1],did not increase
same,Mean difference in T concentrations between plain and NaF‐EDTA tubes,[2],~0%
same,% difference vs. no TU added,blood esterases; [3],+20.5%
same,Measured T,blood esterases; [3],534.5 ng/dL
same,% difference vs. no TU added,blood esterases; [4],+14.7%
same,Measured T,blood esterases; [4],521.5 ng/dL
same,% difference vs. no TU added,blood esterases; [5],+129.7%
same,Measured T,blood esterases; [5],1105.0 ng/dL
same,% difference vs. no TU added,blood esterases; [6],+57.5%
same,Measured T,blood esterases; [6],705.0 ng/dL
same,% difference vs. no TU added,blood esterases; [7],+79.5%
same,Measured T,blood esterases; [7],717.0 ng/dL
same,% difference vs. no TU added,blood esterases; [8],−0.6%
same,Measured T,blood esterases; [8],269.5 ng/dL
same,% difference vs. no TU added,blood esterases; [9],+16.4%
same,Measured T,blood esterases; [9],301.5 ng/dL
same,% difference vs. no TU added,blood esterases; [10],+13.1%
same,Measured T,blood esterases; [10],492.5 ng/dL
same,% difference vs. no TU added,blood esterases; [11],+3.3%
same,Measured T,blood esterases; [11],491.5 ng/dL
same,% difference vs. no TU added,blood esterases; [12],+100.9%
same,Measured T,blood esterases; [12],860.0 ng/dL
same,% difference vs. no TU added,blood esterases; [13],+17.9%
same,Measured T,blood esterases; [13],412.0 ng/dL
same,Measured T,"blood esterases; TU 300 ng/mL, Plain tube, 30 min 4 °C, Experiment 2",624.5 ng/dL
same,% difference vs. no TU added,blood esterases; [14],+43.1%
same,Measured T,blood esterases; [14],505.0 ng/dL
same,Measured T,"blood esterases; TU 300 ng/mL, Plain tube, 60 min 4 °C, Experiment 2",741.5 ng/dL
same,Measured T,"blood esterases; TU 300 ng/mL, Plain tube, 60 min RT, Experiment 2",984.0 ng/dL
same,% difference vs. no TU added,blood esterases; [15],+18.7%
same,Measured T,blood esterases; [15],384.0 ng/dL
same,% difference vs. no TU added,blood esterases; [16],+41.7%
same,Measured T,blood esterases; [16],467.0 ng/dL
same,% difference vs. no TU added,blood esterases; [17],+21.6%
same,Measured T,blood esterases; [17],539.5 ng/dL
same,% difference vs. no TU added,blood esterases; [18],+47.3%
same,Measured T,blood esterases; [18],669.5 ng/dL
same,% difference vs. no TU added,blood esterases; [19],+266.9%
same,Measured T,blood esterases; [19],1765.0 ng/dL
same,% difference vs. no TU added,blood esterases; [20],+176.0%
same,Measured T,blood esterases; [20],1235.0 ng/dL
same,% difference vs. no TU added,blood esterases; [21],+171.6%
same,Measured T,blood esterases; [21],1085.0 ng/dL
same,% difference vs. no TU added,blood esterases; [22],+24.2%
same,Measured T,blood esterases; [22],336.5 ng/dL
same,% difference vs. no TU added,blood esterases; [23],+39.0%
same,Measured T,blood esterases; [23],360.0 ng/dL
same,% difference vs. no TU added,blood esterases; [24],+18.3%
same,Measured T,blood esterases; [24],515.0 ng/dL
same,% difference vs. no TU added,blood esterases; [25],+22.3%
same,Measured T,blood esterases; [25],582.0 ng/dL
same,% difference vs. no TU added,blood esterases; [26],+222.4%
same,Measured T,blood esterases; [26],1380.0 ng/dL
same,% difference vs. no TU added,blood esterases; [27],+30.3%
same,Measured T,blood esterases; [27],455.5 ng/dL
same,% difference vs. no TU added,blood esterases; [28],+23.7%
same,Measured T,blood esterases; [28],541.0 ng/dL
same,% difference vs. no TU added,blood esterases; [29],+130.6%
same,Measured T,blood esterases; [29],814.0 ng/dL
same,% difference vs. no TU added,blood esterases; [30],+88.8%
same,Measured T,blood esterases; [30],794.0 ng/dL
same,% difference vs. no TU added,blood esterases; [31],+271.8%
same,Measured T,blood esterases; [31],1515.0 ng/dL
same,% difference vs. no TU added,blood esterases; [32],+15.8%
same,Measured T,blood esterases; [32],374.5 ng/dL
same,% difference vs. no TU added,blood esterases; [33],+95.1%
same,Measured T,blood esterases; [33],643.0 ng/dL
same,T measured,"blood esterases; TU added 30 ng/mL, blood from four hypogonadal men, plain tubes, baseline serum T 26.0 ± 6.2 ng/dL",48.9 ± 5.1 ng/dL
same,Increase in measured T from baseline,"blood esterases; highest TU concentration (1000 ng/mL), blood from hypogonadal men, plain tubes",≤ 22 fold
same,Reduction of overestimation of T by collecting blood into NaF tubes,blood esterases; increasing amounts of TU added to blood,30–85%
same,Overestimation of measured T levels,"blood esterases; increasing amounts of TU added to plain tubes, Table 3, Experiments 1 and 2",+24 to 272%
